In ChEMBL document CHEMBL1955718, “Discovery of new orally effective analgesic and anti-inflammatory hybrid furoxanyl N-acylhydrazone derivatives” (Bioorg Med Chem, 2012):
Calls of active or inactive are those of the source.

Legend:
Salmonella typhimurium [1] = test: Induction of mutagenesis in Salmonella Typhimurium TA98 assessed as number of revertants at 6 to 500 ug/plate in presence of mouse liver S9 fraction; type: toxicity, organism-based; settings: salmonella enterica subsp. enterica serovar typhimurium
HT-29 [2] = test: Inhibition of TNF-alpha-induced NFkappaB activation expressed in human HT-29 cells coexpressing hrGFP at 50 uM after 24 hrs by propidium iodide staining-based flow cytometric analysis relative to control; type: cell-based
In short: (§1)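 HT-29 cells stably expressing NF-κB-driven hrGFP given compound (DMSO <0.5%) for 2 h at the maximum non-cytotoxic concentration, then TNF-α at 3 ng/mL final for 18–24 h. Cells trypsinised and stained with propidium iodide; 5000 events gated on FSC/SSC. The %GFP-positive among PI-excluding live cells is normalised to TNF-α/DMSO control, ± SD.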

Salmonella typhimurium [3] = test: Induction of mutagenesis in Salmonella Typhimurium TA98 assessed as number of revertants at 6 to 500 ug/plate in absence of mouse liver S9 fraction; type: toxicity, organism-based; settings: salmonella enterica subsp. enterica serovar typhimurium
Rattus norvegicus [4] = test: Antihyperalgesic activity against carrageenan-induced thermal hyperalgesia in Wistar rat assessed as latency of withdrawal response at 100 umol/kg, po administered 1 hr before carrageenan challenge measured after 3 hrs by hot plate test; type: functional
In short: (§2)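 Wistar rats of both sexes (150–200 g) were dosed orally as a suspension in 5% arabic gum in saline, with vehicle controls. After 1 h, 0.1 mL 1% carrageenan (1 mg/paw) or saline was injected subplantar into the hind paws. Left hind paw withdrawal latency was read on a 51 °C hot plate at 0–240 min (cut-off 20 s). Δlatency = time-0 minus later latency; mean ± SEM, n = 8–10; t-test.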

HT-29 [5] = test: Inhibition of NF-kappaB activation expressed in human HT-29 cells assessed as inhibition of TNFalpha-stimulated IL8 release at 50 uM after 24 hrs by flow cytometric analysis relative to control; type: cell-based
In short: (§3)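 Reporter HT-29-NF-κB-hrGFP cells pretreated 2 h with compound (DMSO <0.5%) at the highest concentration with 100% survival, then stimulated with TNF-α (3 ng/mL final) for 18–24 h at 37 °C. IL-8 in clarified supernatant measured by flow cytometric bead assay (500 events). Expressed as % of TNF-α/DMSO control ± SD; thalidomide as reference.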

Mus musculus [6] = test: Analgesic activity in albino mouse assessed as inhibition of acetic acid-induced abdominal constriction at 100 umol/kg, po administered 1 hr before acetic acid challenge measured after 30 mins relative to control; type: functional; settings: Abdomen
In short: (§4)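 Albino mice of both sexes (18–23 g) were dosed orally as a suspension in 5% arabic gum in saline, with vehicle controls. After 1 h they received 0.6% acetic acid ip (0.1 mL/10 g). Constrictions were counted for 20 min starting 10 min after injection. Data are % inhibition vs vehicle, mean ± SEM, Student t-test.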

Rattus norvegicus [7] = test: Antihyperalgesic activity against carrageenan-induced thermal hyperalgesia in Wistar rat assessed as latency of withdrawal response at 100 umol/kg, po administered 1 hr before carrageenan challenge measured after 1 hr by hot plate test; type: functional; in short: as §2
Salmonella typhimurium [8] = test: Induction of mutagenesis in Salmonella Typhimurium TA98 assessed as number of revertants at 3.1 to 250 ug/plate in absence of mouse liver S9 fraction; type: toxicity, organism-based; settings: salmonella enterica subsp. enterica serovar typhimurium
In short: (§5)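 S. typhimurium TA98, plate incorporation on minimal glucose (Vogel-Bonner) agar. Compounds were in DMSO, dosed in triplicate with a top non-toxic dose of 250 or 350 µg/plate. Runs were without S9 (positive control 4-nitro-o-phenylenediamine, 20 µg/plate) or with 500 µL Aroclor-induced mouse liver S9 (positive control 2-aminofluorene, 10 µg/plate), plus a DMSO control. Revertants were counted manually; mutagenic means ≥2-fold spontaneous revertants at two consecutive doses.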

[9] = Inhibition of soybean lipoxygenase using arachidonic acid as substrate; set-up: species or system Glycine max
In short: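 Soybean 15-lipoxygenase kit assay, arachidonic acid substrate, H2O2 as lipoxygenating agent in 0.1 M Tris-HCl pH 7.4. Single-point screen at 50 µM. IC50 found by varying concentration over 10–100 µM. Quercetin at 4 µM as positive control; duplicate means; Student t-test.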

HT-29 [10] = test: Inhibition of TNFalpha-induced NF-kappaB activation expressed in human HT-29 cells coexpressing hrGFP at 100 uM after 24 hrs by propidium iodide staining-based flow cytometric analysis relative to control; type: cell-based; in short: as §1
Salmonella typhimurium [11] = test: Induction of mutagenesis in Salmonella Typhimurium TA98 assessed as number of revertants at 3.1 to 250 ug/plate in presence of mouse liver S9 fraction; type: toxicity, organism-based; settings: salmonella enterica subsp. enterica serovar typhimurium; in short: as §5
HT-29 [12] = test: Inhibition of NF-kappaB activation expressed in human HT-29 cells assessed as inhibition of TNFalpha-stimulated IL8 release at 400 uM after 24 hrs by flow cytometric analysis relative to Thal; type: cell-based; in short: as §3
Salmonella typhimurium [13] = test: Induction of mutagenesis in Salmonella Typhimurium TA98 assessed as number of revertants at 4 to 350 ug/plate in presence of mouse liver S9 fraction; type: toxicity, organism-based; settings: salmonella enterica subsp. enterica serovar typhimurium; in short: as §5
Salmonella typhimurium [14] = test: Induction of mutagenesis in Salmonella Typhimurium TA98 assessed as number of revertants at 4 to 350 ug/plate in absence of mouse liver S9 fraction; type: toxicity, organism-based; settings: salmonella enterica subsp. enterica serovar typhimurium; in short: as §5
Mus musculus [15] = test: Analgesic activity in albino mouse assessed as inhibition of acetic acid-induced abdominal constriction at 100 umol/kg, po administered 1 hr before acetic acid challenge measured after 60 mins relative to control; type: functional; settings: Abdomen; in short: as §4
Rattus norvegicus [16] = test: Antihyperalgesic activity against carrageenan-induced thermal hyperalgesia in Wistar rat assessed as latency of withdrawal response at 100 umol/kg, po administered 1 hr before carrageenan challenge measured after 30 to 240 mins by hot plate test; type: functional, organism-based
In short: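 Wistar rats of both sexes (150–200 g) dosed orally at 100 µmol/kg as suspension in 5% arabic gum in saline, vehicle controls. After 1 h, 1% carrageenan (1 mg/paw) or saline injected subplantar. Left hind paw withdrawal latency on hot plate at 51 ± 0.1 °C read at 0–240 min, 20 s cut-off. Δ latency = time-0 latency minus later latency; mean ± SEM, n = 8–10; Student t-test.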

SMILES	Activity (Salmonella typhimurium [1])	NF-kappaB activation (% of TNF-alpha control) (HT-29 [2]) [%]	Activity (Salmonella typhimurium [3])	inhibition in vivo at 100 µmol/kg (Rattus norvegicus [4]) [%]	inhibition (HT-29 [5]) [%]	inhibition in vivo at 100 µmol/kg (Mus musculus [6]) [%]	inhibition in vivo at 100 µmol/kg (Rattus norvegicus [7]) [%]	Activity (Salmonella typhimurium [8])	IC50 [9] [µM]	NF-kappaB activity (% of TNF-alpha control) (HT-29 [10]) [%]	Activity (Salmonella typhimurium [11])	fold change (FC) (HT-29 [12])	Activity (Salmonella typhimurium [13])	Activity (Salmonella typhimurium [14])	inhibition in vivo at 100 µmol/kg (Mus musculus [15]) [%]	Activity (Rattus norvegicus [16])
Cc1[nH]cnc1C(=O)N/N=C/c1ccc2no[n+]([O-])c2c1	Non-toxic	71	Toxic	14	51	46										
O=C(N/N=C/c1c(-c2ccccc2)no[n+]1[O-])c1ccc2c(c1)OCO2						42	14	Non-toxic	> 100	12	Non-toxic	16				
Cc1c(C(=O)N/N=C/c2ccc(N(C)C)cc2)no[n+]1[O-]										150			Non-toxic	Non-toxic	22	inactive
